Assays:
[1] = biological target: T1, Polyunsaturated fatty acid 5-lipoxygenase (Rattus norvegicus, UniProt P12527); assay: Inhibition of 5-LOX in RBL1 cells assessed as reduction in LTB4 production using A23187-induced arachidonic acid as substrate preincubated for 2 hrs followed by A23187 addition measured after 15 mins by LC-MS/MS analysis; type: cell-based
T1 sequence (P12527 whole entry): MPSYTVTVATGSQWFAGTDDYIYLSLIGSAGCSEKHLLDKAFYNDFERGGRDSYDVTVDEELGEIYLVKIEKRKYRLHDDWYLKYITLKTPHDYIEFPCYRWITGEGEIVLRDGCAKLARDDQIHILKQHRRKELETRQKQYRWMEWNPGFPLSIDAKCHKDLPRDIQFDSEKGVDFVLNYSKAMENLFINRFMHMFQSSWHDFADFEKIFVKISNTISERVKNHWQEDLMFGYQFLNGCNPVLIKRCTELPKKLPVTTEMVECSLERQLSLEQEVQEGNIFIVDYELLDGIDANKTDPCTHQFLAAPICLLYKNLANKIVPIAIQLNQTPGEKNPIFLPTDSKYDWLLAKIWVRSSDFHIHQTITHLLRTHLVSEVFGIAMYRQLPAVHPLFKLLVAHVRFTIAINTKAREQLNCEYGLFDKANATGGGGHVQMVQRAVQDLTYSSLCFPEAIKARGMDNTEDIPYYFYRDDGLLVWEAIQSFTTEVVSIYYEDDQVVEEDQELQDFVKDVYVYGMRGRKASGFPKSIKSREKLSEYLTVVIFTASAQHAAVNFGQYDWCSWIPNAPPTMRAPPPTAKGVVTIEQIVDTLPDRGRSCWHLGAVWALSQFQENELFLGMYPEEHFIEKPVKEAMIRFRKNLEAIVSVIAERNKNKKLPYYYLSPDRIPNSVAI
Procedure, shortened: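 RBL-1 cells incubated 2 h with test compound at several concentrations, then A23187 (12 μM) added for 15 min to trigger arachidonic acid release; LTB4 in culture supernatant quantified by LC–MS/MS. Triplicate samples per concentration; IC50 with 95% confidence interval from sigmoidal curve fit.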

[2] = n-Octanol-aqueous buffer distribution coefficient, log D of the compound at pH 7.4 by LC-MS method; type: physicochemical
[3] = Effective permeability of the compound assessed as membrane retention by PAMPA relative to control; type: ADME
[4] = Dissociation constant, pKa of the compound by capillary electrophoresis method; type: physicochemical
[5] = Effective permeability of the compound by PAMPA; type: ADME; conditions: read-out: Peff
Procedure, shortened: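 PAMPA run externally; effective permeability reported together with membrane retention and log apparent permeability coefficient.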

Cyclooxygenase = biological target: T2, Cyclooxygenase (Rattus norvegicus, UniProt P35355+Q63921); assay: Inhibition of COX in RBL1 cells assessed as reduction in PGE2/D2 production using A23187-induced arachidonic acid as substrate preincubated for 2 hrs followed by A23187 addition measured after 15 mins by LC-MS/MS analysis; type: cell-based
T2 sequence (P35355 whole entry): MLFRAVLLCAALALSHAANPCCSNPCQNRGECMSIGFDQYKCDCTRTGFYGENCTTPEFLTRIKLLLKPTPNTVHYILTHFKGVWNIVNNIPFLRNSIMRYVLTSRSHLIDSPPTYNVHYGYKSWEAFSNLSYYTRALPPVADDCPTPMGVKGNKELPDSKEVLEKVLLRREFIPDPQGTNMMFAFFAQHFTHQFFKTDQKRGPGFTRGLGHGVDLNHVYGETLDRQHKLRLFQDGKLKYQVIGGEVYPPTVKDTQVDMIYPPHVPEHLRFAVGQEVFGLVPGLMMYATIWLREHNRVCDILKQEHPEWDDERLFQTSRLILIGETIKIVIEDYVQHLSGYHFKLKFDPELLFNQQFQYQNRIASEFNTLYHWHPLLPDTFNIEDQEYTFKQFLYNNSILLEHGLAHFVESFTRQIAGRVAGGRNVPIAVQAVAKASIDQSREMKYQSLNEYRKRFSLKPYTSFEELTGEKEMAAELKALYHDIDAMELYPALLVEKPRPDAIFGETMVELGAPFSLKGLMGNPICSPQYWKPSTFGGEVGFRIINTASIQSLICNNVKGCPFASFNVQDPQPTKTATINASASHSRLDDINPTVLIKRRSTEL
T2 sequence (Q63921 whole entry): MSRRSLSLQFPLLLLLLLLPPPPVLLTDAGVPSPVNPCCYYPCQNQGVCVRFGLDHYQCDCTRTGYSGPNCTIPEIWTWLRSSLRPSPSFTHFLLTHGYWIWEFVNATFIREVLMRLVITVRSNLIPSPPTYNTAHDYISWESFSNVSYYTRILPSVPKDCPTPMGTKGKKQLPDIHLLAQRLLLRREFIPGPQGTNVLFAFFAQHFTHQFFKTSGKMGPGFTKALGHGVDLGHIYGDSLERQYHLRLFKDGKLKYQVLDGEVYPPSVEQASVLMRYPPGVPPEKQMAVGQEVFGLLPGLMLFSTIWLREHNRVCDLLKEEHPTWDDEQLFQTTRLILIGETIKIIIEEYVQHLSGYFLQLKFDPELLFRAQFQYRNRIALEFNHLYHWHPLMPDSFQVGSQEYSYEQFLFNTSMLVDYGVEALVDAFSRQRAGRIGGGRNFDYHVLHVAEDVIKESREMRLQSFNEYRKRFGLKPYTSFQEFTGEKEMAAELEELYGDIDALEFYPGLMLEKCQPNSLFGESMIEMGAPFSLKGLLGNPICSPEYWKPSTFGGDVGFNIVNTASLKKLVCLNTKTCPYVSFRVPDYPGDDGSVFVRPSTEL

| IC50 [1] [µM] | IC50 (Cyclooxygenase) [µM] | SMILES | logD [2] | R% [3] [%] | pKa [4] | Papp [5] [×10⁻⁶ cm/s] |
| --- | --- | --- | --- | --- | --- | --- |
| 8.4 | 34.1 | CC(C)Cc1ccc(C(C)C2(O)COC2)cc1 (centres undefined) | – | – | – | – |
| 11.7 | 17.4 | CC(C)Cc1ccc(C(C)C2(O)C[S+]([O-])C2)cc1 (centres undefined) | – | – | – | – |
| 7.6 | > 100 | CC(C)Cc1ccc(C(C)C2(O)CSC2)cc1 (centres undefined) | – | – | – | – |

The remaining lines, values behind:

| SMILES | IC50 [1] [µM] | IC50 (Cyclooxygenase) [µM] | logD [2] | R% [3] [%] | pKa [4] | Papp [5] [×10⁻⁶ cm/s] |
| --- | --- | --- | --- | --- | --- | --- |
| CC(C)Cc1ccc(C(C)C(=O)O)cc1 (centres undefined) [IBUPROFEN] | > 100 | – | – | – | – | – |
| [O-][S+]1CC(O)(CCc2ccccc2)C1 (centres undefined) | – | – | 1.22 | 10 | > 12 | 6.23 |
| CC(C)Cc1ccc(C2CC(O)=CC2=O)cc1 (centres undefined) | > 100 | 28.1 | – | – | – | – |
| OC1(CCc2ccccc2)CSC1 | – | – | 2.99 | 11.4 | > 12 | 13.2 |
| CC(C)Cc1ccc(C(C)C2(O)CS(=O)(=O)C2)cc1 (centres undefined) | 20.2 | 14.6 | – | – | – | – |
| O=S1(=O)CC(O)(CCc2ccccc2)C1 | – | – | 1.24 | 10.7 | 9.31 | 12.2 |
| OC1(CCc2ccccc2)COC1 | – | – | 2.07 | -11.9 | > 12 | 8.27 |
| CC(C)Cc1ccc(C(C)c2nnn[nH]2)cc1 (centres undefined) | > 100 | 31.8 | – | – | – | – |

Reference: ChEMBL document CHEMBL4190334, “Evaluation of Oxetan-3-ol, Thietan-3-ol, and Derivatives Thereof as Bioisosteres of the Carboxylic Acid Functional Group” (ACS Med Chem Lett, 2017)
